# From PubChem
# Most compounds without a hit are left out; they make up all but 3% or so of the library.
# HTR1E antagonist = 5-HT1E receptor antagonists, primary screen, cell-based, HTS. CHO 5-HT1E Ga15 NFAT-bla reporter, FRET, antagonist. 5-hydroxytryptamine receptor 1E (Homo sapiens), P28566. actives 0.99% (n = 65,000). inhibition, % at 6 µM;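 active = inhibition above a set limit, the mean inhibition across every tested compound plus 3 SD, cut at about 29% in these data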;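 note: signal is the 460 over 535 nm emission ratio of beta-lactamase substrate; 0% = agonist plus DMSO wells and 100% = wells without agonist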
# 5-HT1A blocker = human 5-HT1a receptor antagonists, primary screen, cell-based, CHO, Ga15 NFAT-bla reporter. actives 0.68% (n = 62,000). CHO 5-HT1a Ga15 NFAT-bla reporter, antagonist mode. inhibition, % at 10 µM;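 active = inhibition above the mean of all tested compounds plus 3 SD, cut at about 43% in these data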;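 note: receptor stimulated by 5-CT agonist at 100 nM near EC80; beta-lactamase reporter measured by ratiometric fluorescence of a cleavable substrate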
# 5HT1E ag = 5-HT1E receptor agonists, primary screen, cell-based, HTS; actives 0.69% (n = 65,000); CHO 5-HT1E Ga15 NFAT-bla reporter, FRET; 0% DMSO wells, 100% control agonist wells; activation, % at 6 µM; AID 574, 2007; 5-hydroxytryptamine receptor 1E (Homo sapiens), P28566;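 active = activation above a set limit, the screen-wide mean activation plus 3 SD, cut at about 8.5% in these data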;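 note: 100% = positive control agonist at 1 µM giving full maximal response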
# HTR1A agonist = human 5-HT1a receptor agonists, primary screen, cell-based, CHO, Ga15 NFAT-bla reporter | 5-hydroxytryptamine receptor 1A (Homo sapiens), P08908 | CHO 5-HT1a Ga15 NFAT-bla reporter, FRET ratio; 0% basal, 100% maximal reference agonist | activation, % at 10 µM | actives 0.56% (n = 65,000);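 active = activation above the screen-wide mean activation plus 3 SD, cut at about 19% in these data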;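 note: 0% = DMSO wells and 100% = 5-CT at EC100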
# S1P1 ag pot = S1P1 agonists and agonism potentiators, primary screen, cell-based, primary and confirmation screens, CRE-bla reporter; Sphingosine 1-phosphate receptor 1 (Homo sapiens), P21453; activation, % at 9.5 µM; S1P1 CRE-bla cells, forskolin, beta-lactamase FRET, potentiator mode; S1P1 agonist co-added at EC20, 2 nM; 100% = saturating reference agonist, 0% = basal; actives 0.57% (n = 56,000);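 active = activation above a cutoff set at the mean activation of all tested compounds plus 3 SD, cut at about 54% in these data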;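 note: forskolin at 4 µM as EC80 and the EC20 agonist is SEW2871; 100% = SEW2871 at its EC100 plus forskolin at EC80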
# S1P3 agonist = human S1P3 receptor agonists, primary screen, cell-based, primary and confirmation, NFAT-BLA reporter; S1P3 NFAT-BLA reporter cells, agonism, FRET ratio; relative to 1 µM S1P, basal subtracted; actives 0.1% (n = 60,000); activation, % at 4.5 µM; Sphingosine 1-phosphate receptor 3 (Homo sapiens), Q99500;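 active = activation above the screen-wide mean plus 3 SD, cut at about 4.5% in these data, passing the limit was not always enough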
# Target sequence (Q99500 whole entry, looked up): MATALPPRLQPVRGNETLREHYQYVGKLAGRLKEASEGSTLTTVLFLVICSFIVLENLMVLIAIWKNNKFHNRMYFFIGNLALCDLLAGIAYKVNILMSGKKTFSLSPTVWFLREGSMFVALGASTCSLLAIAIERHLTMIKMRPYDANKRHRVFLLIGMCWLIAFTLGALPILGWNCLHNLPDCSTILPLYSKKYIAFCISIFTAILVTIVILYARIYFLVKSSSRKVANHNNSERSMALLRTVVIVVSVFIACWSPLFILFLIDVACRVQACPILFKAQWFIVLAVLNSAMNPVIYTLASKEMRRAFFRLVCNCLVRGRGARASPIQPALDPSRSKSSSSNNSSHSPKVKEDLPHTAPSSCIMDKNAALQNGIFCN
#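 Assay system: CHO cells stably expressing human S1P3, Gα16 and NFAT-β-lactamase reporter. Timing: overnight plating, 4 h compound 37 °C, 2 h substrate RT. Signal: β-lactamase FRET emission ratio 460/535 nm. Measure: percent activation versus median 1 µM S1P response, basal-subtracted, per plate. Repeats: primary screen single test, confirmation screen in triplicate.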
# Starred values were filed as active, the others as inactive; x = no result given.
SMILES,HTR1E antagonist,5-HT1A blocker,5HT1E ag,HTR1A agonist,S1P1 ag pot,S1P3 agonist
CCOC(=O)C1CCN(C(=O)c2cc3c(-c4ccc(OC)c(OC)c4)nn(C)c3s2)CC1,36*,4,0,-1,-56,0
O=C(CSc1nnc(Cc2cccs2)n1Cc1ccco1)Nc1cccc(Cl)c1,3,41,-1,2,12,0
Cn1c(Cl)cnc1C(O)c1ccccc1 (configuration not stated),-7,7,1,1,-32,-1
O=C(CSCSCC(=O)NCC1CCCO1)NCC1CCCO1 (configuration not stated),-4,-15,0,2,14,1
COc1cccc(NC(=O)CSc2nc3n[nH]c(C)c3c(=N)n2-c2cccc(OC)c2)c1,33*,-11,1,2,-10,0
C/C=C/Cn1c(SCc2ccc(C)cc2)nc2c1c(=O)[nH]c(=O)n2C,30*,-1,2,0,-50,-1
CCCN=Cc1sc2ccc(OCC)cc2c1O,9,26,35*,-3,-5,-2
O=C(Nc1nc(-c2ccccn2)cs1)c1ccc(Cl)s1,44*,28,1,-2,50,-2
CCN(CC)CCCN1C(=O)C(O)=C(C(=O)c2ccco2)C1c1ccc(C)o1 (configuration not stated),4,2,1,0,x,x
OCCN1CCN(Cc2cccc(Oc3ccc(Cl)cc3)c2)CC1,8,1,10*,0,-38,-1
O=C(Oc1ccc2ccccc2c1)c1ccco1,-8,-11,1,-2,-21,0
O=C(CC1Oc2ccccc2NC1=O)NCc1ccccc1 (configuration not stated),2,-6,0,-2,0,-1
CN(C)c1nc(NS(=O)(=O)c2ccc(Cl)cc2)nc(N(C)C)n1,5,6,0,-1,1,-1
Cc1nc(NCCNC(=O)c2ccco2)c2c(C)c(C)sc2n1,32*,-4,0,-1,5,-1
COc1cccc(OCC(=O)Nc2c(C(=O)Nc3ccc(OC)cc3OC)oc3ccccc23)c1,-12,-62,0,-1,-28,0
COc1cc(CC(=O)NCc2ccc3c(c2)OCO3)cc(OC)c1OC,0,-2,1,0,13,0
N#Cc1nc(-c2ccc(OCc3ccccc3)cc2)oc1NCc1cccnc1,14,-6,0,1,60*,-1
Cc1nc(N2CCN(c3ccccc3)CC2)c2c3c(sc2n1)CCC3,-16,9,2,1,-24,0
CCCCn1c(NC(=O)c2ccccc2)c(C#N)c2nc3ccccc3nc21,26,-6,8,10,-154,2
O=S(=O)(Nc1ccc(N2CCOCC2)cc1)c1cccs1,6,-10,10*,-2,12,-1
Cc1cc(C2C(=O)C(C(=O)c3ccc(Cl)cc3)C(=O)CC2(C)C)on1 (configuration not stated),-3,-9,0,-2,-20,0
CCCCOC(=O)c1[nH]c2c(c1C)C(=O)CC(c1cc(OC)c(OC)c(OC)c1)C2 (configuration not stated),15,25,0,1,134*,-1
Cn1cc(C(=O)NCCc2ccccc2)c(=O)c2cc(S(=O)(=O)N3CCOCC3)ccc21,5,-3,77*,-2,0,0
COC(=O)c1ccc(NC(=O)CCN2CCN(c3ccccc3)CC2)cc1,4,44*,0,2,16,-2
COc1cc2c(cc1OC)-c1cc(NC3CC3)nc(=O)n1CC2,20,9,1,0,-28,-1
SMILES,HTR1E antagonist,5-HT1A blocker,5HT1E ag,HTR1A agonist,S1P1 ag pot,S1P3 agonist
O=C(O)CCCC(=O)N1CCN(C(c2ccccc2)c2ccccc2)CC1,2,x,0,6,-1,-3
Cc1nnc(SCC(=O)Nc2sccc2C(N)=O)n1Cc1ccccc1,-4,-9,1,-1,-2,1
Clc1ccc2nc(N3CCNCC3)nc(-c3ccccc3)c2c1,-4,x,14*,55*,-50,18*
COc1ccccc1N1CCN(Cc2cc(Br)c(O)c3ncccc23)CC1,38*,65*,14*,-4,15,0
Oc1ccc2ccccc2c1CN1CCN(c2ccccc2F)CC1,-11,1,14*,3,7,0
CCC(=O)N(Cc1cc(=O)[nH]c2ccccc12)C1CCCCC1,4,5,0,1,3,-1
CCOc1ccccc1NC(=O)c1ccccc1-c1nc(-c2ccccc2)no1,-14,46*,1,2,-4,-1
CC(NS(=O)(=O)c1ccccc1)C(=O)Nc1nccs1 (configuration not stated),6,-1,0,268*,-1,0
COc1ccc(C2=NOC(C(=O)Nc3cc(Br)ccc3O)C2)cc1OC (configuration not stated),37*,10,1,2,-17,0
COc1ccc(C(c2nnnn2Cc2ccccc2)N2CCN(c3ccccc3)CC2)cc1 (configuration not stated),3,36,0,1,-4,-1
O=C(NCCCN1CCCCC1)C1CCC(=O)N1CCc1ccccc1 (configuration not stated),7,-1,0,-4,-4,0
Cc1cc(N2CCN(C3CCCCC3)CC2)n2nc(C)nc2n1,7,8,-1,4,7,-1
COc1ccc(-n2nc3ccc(NS(C)(=O)=O)cc3n2)cc1Cl,11,10,0,-2,103*,-1
O=C(CN1CCN(c2nc(-c3ccccc3)cs2)CC1)Nc1ccc2c(c1)OCO2,2,2,0,1,29,1
CC(C)c1cc(C(=O)N2CCN(C(c3ccccc3)c3ccccc3)CC2)no1,3,-10,0,2,76*,0
Cc1nnc(NC(=O)c2cc3n(n2)C(C(F)(F)F)CC(C2CC2)N3)s1 (configuration not stated),7,-3,0,0,35,0
CCOC(=O)c1c(-c2ccc(C)o2)csc1NC(=O)CSc1nnnn1-c1ccccc1,-14,18,1,0,-25,-1
